Results: ChEMBL document CHEMBL1136868, “Synthesis of phenylisothiourea derivatives as inhibitors of NO production in LPS activated macrophages” (Bioorg Med Chem Lett, 2009)
The source made the active and inactive calls. The calls are words filed in the database; no cut-off is given here.

Tests used:
RAW264.7 [1] = assay: Antiinflammatory activity against LPS-stimulated mouse RAW264.7 cells assessed as inhibition of NO production at 20 uM after 20 hrs relative to control; type: functional; conditions: RAW264.7, 20 h
Procedure, shortened: (§1)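 RAW 264.7 cells plated at 1 × 10⁵ cells/mL in 10% FBS–DMEM and grown 24 h, then moved to 1% FBS medium. Cells were stimulated with LPS (1 µg/mL) with or without compound for 20 h. Nitrite accumulated in supernatant was read by Griess reagent (10 min, room temperature, A570). Inhibition is relative to LPS control, n = 3; IC50 given as mean ± SD of three experiments.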

RAW264.7 [2] = assay: Antiinflammatory activity against LPS-stimulated mouse RAW264.7 cells assessed as inhibition of NO production at 50 uM after 20 hrs relative to control; type: functional; conditions: RAW264.7, 20 h; procedure, shortened: as §1
RAW264.7 [3] = assay: Antiinflammatory activity against LPS-stimulated mouse RAW264.7 cells assessed as inhibition of NO production after 20 hrs; type: functional, cell-based; conditions: RAW264.7, 20 h; procedure, shortened: as §1
RAW264.7 [4] = assay: Inhibition of iNOS protein expression in LPS-stimulated mouse RAW264.7 cells at 10 uM after 20 hrs by Western blot; type: functional, cell-based
Procedure, shortened: (§2)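 RAW 264.7 cells were exposed to compound for 20 h during LPS (1 µg/mL) activation, then washed and lysed. 20 µg lysate protein was run on 8% SDS-PAGE, blotted to PVDF and probed for iNOS and actin. iNOS band density was normalized to actin; mean ± SD of three independent densitometric analyses.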

RAW264.7 [5] = assay: Suppression of LPS-induced NF-kappaB p65 subunit translocation into nucleus in mouse RAW264.7 cells assessed as p65 protein level at 10 uM after 30 mins pretreated 30 mins before LPS challenge by Western blot; type: functional, cell-based
Procedure, shortened: (§3)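 Macrophages were pretreated with compound for 30 min, then given LPS (1 µg/mL) for a further 30 min. Nuclear extracts were immunoblotted for p65, with levels normalized to PARP as the loading control.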

RAW264.7 [6] = assay: Cytotoxicity against mouse RAW264.7 cells; type: cell-based
RAW264.7 [7] = assay: Inhibition of iNOS protein expression in LPS-stimulated mouse RAW264.7 cells at 5 uM after 20 hrs by Western blot; type: functional; conditions: RAW264.7, 20 h; procedure, shortened: as §2
RAW264.7 [8] = assay: Inhibition of iNOS mRNA expression in LPS-stimulated mouse RAW264.7 cells at 5 uM after 6 hrs by RT-PCR; type: functional, cell-based
Procedure, shortened: (§4)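 RAW 264.7 cells (1.8 × 10⁶ per 60 mm dish) were stimulated 6 h with LPS (1 µg/mL) with or without compound. Total RNA was extracted and 2 µg was reverse transcribed with random hexamers. PCR ran 25 cycles (94 °C, 55 °C, 72 °C, 30 s each), and products were resolved on 2% agarose. iNOS was normalized to β-actin; mean ± SD of three densitometric analyses.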

RAW264.7 [9] = assay: Suppression of LPS-induced NF-kappaB p65 subunit translocation into nucleus in mouse RAW264.7 cells assessed as p65 protein level at 5 uM after 30 mins pretreated 30 mins before LPS challenge by Western blot; type: functional, cell-based; procedure, shortened: as §3
RAW264.7 [10] = assay: Antiinflammatory activity against LPS-stimulated mouse RAW264.7 cells assessed as inhibition of NO production at 5 uM after 20 hrs relative to control; type: functional; conditions: RAW264.7, 20 h; procedure, shortened: as §1
[11] = Peroxynitrite radical scavenging activity assessed as dihydrohodamine 123 product by cell free assay
Procedure, shortened: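 In a cell-free system, oxidation of dihydrorhodamine 123 by authentic peroxynitrite was monitored by fluorescence.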

RAW264.7 [12] = assay: Inhibition of iNOS mRNA expression in LPS-stimulated mouse RAW264.7 cells at 10 uM after 6 hrs by RT-PCR; type: functional, cell-based; procedure, shortened: as §4

SMILES | inhibition at 20 µM (RAW264.7 [1]) | inhibition at 50 µM (RAW264.7 [2]) | also measured
CC(C)S/C(N)=N\c1ccc(OCCn2c3ccccc3c3ccccc32)cc1 | 22% | 30% | –
CCN/C(=N/c1ccc(C)cc1)SC(C)C | < 10% | 14% | –
CS/C(N)=N\c1ccc(OCCn2c3ccccc3c3ccccc32)cc1 | 22% | 24% | –
CCN/C(=N/c1ccc(OCCn2c3ccccc3c3ccccc32)cc1)SC | 99% | 100% | IC50 (RAW264.7 [3]): 2.9 µM; iNOS protein expression inhibition (RAW264.7 [4]): Active; Activity (RAW264.7 [5]): Active; Activity (RAW264.7 [6]): Non-toxic
CCN/C(=N/c1ccc(OCCn2c3ccccc3c3ccccc32)cc1)SC(C)C | 48% | – | IC50 (RAW264.7 [3]): 1.3 µM; iNOS protein expression inhibition (RAW264.7 [4]): Active; inhibition at 5 µM (RAW264.7 [7]): 79%; inhibition (RAW264.7 [8]): Active; Activity (RAW264.7 [9]): Active; Activity (RAW264.7 [5]): Active; Activity (RAW264.7 [6]): Non-toxic
CCNC(=S)Nc1ccc(-c2ccccc2)cc1 | < 10% | 23% | –
CCNC(=S)Nc1ccc(O)cc1 | < 10% | 20% | –
CCNC(=S)Nc1ccc(OCC)cc1 | < 10% | 12% | –
CCCc1ccc(NC(=S)NCC)cc1 | < 10% | 23% | –
CCN/C(=N/c1ccc(OCCn2c3ccccc3c3ccccc32)cc1)SCc1ccccc1 | 31% | 33% | –
CCN/C(=N/c1ccc(-c2ccccc2)cc1)SC(C)C | 85% | 96% | inhibition at 5 µM (RAW264.7 [10]): 13%; IC50 (RAW264.7 [3]): 11.2 µM; iNOS protein expression inhibition (RAW264.7 [4]): Active; Activity (RAW264.7 [5]): Active; Activity (RAW264.7 [6]): Non-toxic
CCN/C(=N/c1ccc(OCCn2c3ccccc3c3ccccc32)cc1)SCc1ccc(F)cc1 | 36% | 40% | –
CCN/C(=N/c1ccc(OCCn2c3ccccc3c3ccccc32)cc1)SCc1ccc(C(=O)OC)cc1 | 14% | 17% | –
CCN/C(=N/c1ccc(OCCn2c3ccccc3c3ccccc32)cc1)SCc1ccc(C(=O)O)cc1 | 90% | 100% | inhibition at 5 µM (RAW264.7 [10]): 39%; IC50 (RAW264.7 [3]): 5.3 µM; iNOS protein expression inhibition (RAW264.7 [4]): Active; Activity (RAW264.7 [5]): Active; SC50 [11]: 14 µM; Activity (RAW264.7 [6]): Non-toxic
CCNC(=S)Nc1ccc(C)cc1 | < 10% | 14% | –
CCNC(=S)Nc1ccc(Cl)cc1 | < 10% | 11% | –
COc1cc(/C=C/C(=O)CC(=O)/C=C/c2ccc(O)c(OC)c2)ccc1O [CURCUMIN] | – | – | inhibition (RAW264.7 [12]): Active; Activity (RAW264.7 [5]): Active; Activity (RAW264.7 [6]): Non-toxic
CCCc1ccc(/N=C(/NCC)SC(C)C)cc1 | < 10% | 71% | –
CCN/C(=N/c1ccc(OCC)cc1)SC(C)C | < 10% | 22% | –
CCN/C(=N/c1ccc(Cl)cc1)SC(C)C | < 10% | 62% | –
CCS/C(N)=N\c1ccc(OCCn2c3ccccc3c3ccccc32)cc1 | 32% | 64% | –
